Assay results as given in ChEMBL document CHEMBL2150944, “Antimalarial activity of pyrroloiminoquinones from the Australian marine sponge Zyzzya sp” (J Med Chem, 2012).
Active and inactive are the calls of the source. The calls are words filed in the database; no cut-off is given here.

Tests used:
Plasmodium falciparum [1] = experiment: Antimalarial activity against chloroquine-sensitive Plasmodium falciparum 3D7 assessed as growth inhibition after 72 hrs by DAPI staining; format: functional, organism-based; conditions: 3D7, 72 h
Summary of the method: (§1)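 P. falciparum 3D7 or Dd2 at 2% or 3% parasitemia, 0.3% hematocrit, exposed 72 h at 37 °C, 5% CO2. Staining with DAPI plus saponin and Triton X-100, 5 h at room temperature in the dark, then confocal imaging and automated counting of parasite spots. Percent inhibition is calculated against DMSO and 2 μM artemisinin controls.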

Plasmodium falciparum [2] = experiment: Antimalarial activity against chloroquine-resistant Plasmodium falciparum Dd2 assessed as growth inhibition after 72 hrs by DAPI staining; format: functional, organism-based; conditions: Dd2, 72 h; summary of the method: as §1
[3] = Selectivity index, ratio of IC50 for human HEK293 cells to IC50 for chloroquine-resistant Plasmodium falciparum Dd2; format: toxicity, cell-based; conditions: read-out: Ratio IC50
HEK293 = experiment: Cytotoxicity against human HEK293 cells assessed as growth inhibition after 72 hrs by Alamar blue assay; format: cell-based; conditions: HEK293, 72 h
Summary of the method: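 HEK293 adherent cells (3000/well) were incubated with compound for 72 h at 37 °C and 5% CO2. Medium was removed, then 10% Alamar Blue was added for 5−6 h. Fluorescence was read at ex 535/em 590 nm. Inhibition was normalised to DMSO and 10 μM puromycin controls. IC50 came from nonlinear variable-slope regression of % inhibition against log dose.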

[4] = Selectivity index, ratio of IC50 for human HEK293 cells to IC50 for chloroquine-sensitive Plasmodium falciparum 3D7; format: toxicity, cell-based; conditions: read-out: Ratio IC50
Plasmodium falciparum [5] = experiment: Antimalarial activity against chloroquine-sensitive Plasmodium falciparum 3D7 ring stage assessed as growth inhibition at 408 nM after 10 hrs by [3H]-hypoxanthine incorporation assay; format: functional, organism-based
Summary of the method: (§2)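 Synchronous 3D7 rings (~10−16 h post-invasion) or trophozoites (~24−30 h post-invasion), 0.5% parasitemia, 5% hematocrit, exposed 4, 6 or 10 h to compound or 0.04% DMSO vehicle. Cultures are washed, plated in triplicate with 0.5 μCi 3H-hypoxanthine, and incorporation is counted after ~48−72 h. Percent growth is relative to matched vehicle controls, from at least two independent experiments.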

Mus musculus [6] = experiment: Toxicity in Swiss albino mouse assessed as behaviour changes upto 4 mg/kg/day, sc for 4 days; format: organism-based; design: route subcutaneous; conditions: in vivo, 96 h
Summary of the method: (§3)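 Healthy mice dosed subcutaneously daily for 4 consecutive days, compound in Tween 80/ethanol (7/3 v/v) diluted 10-fold in distilled water (~0.2 mL). Mice are assessed before and after dosing for weight loss >10%, ruffled coat, shaking, severe pallor, reduced activity and behaviour changes.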

Plasmodium berghei = experiment: Antimalarial activity against chloroquine-sensitive Plasmodium berghei ANKA infected in Swiss albino mouse assessed as suppression of parasitemia at 4 mg/kg/day, ip measured on day 4 post infection by Giemsa staining; format: functional, organism-based
Mus musculus [7] = experiment: Toxicity in Swiss albino mouse assessed as ruffled coat at 8 mg/kg/day for 4 days; format: organism-based; conditions: in vivo, 96 h; summary of the method: as §3
Plasmodium falciparum [8] = experiment: Antimalarial activity against chloroquine-sensitive Plasmodium falciparum 3D7 trophozoite stage assessed as growth inhibition at 408 nM after 10 hrs by [3H]-hypoxanthine incorporation assay; format: functional, organism-based; summary of the method: as §2
Plasmodium falciparum [9] = experiment: Antimalarial activity against chloroquine-sensitive Plasmodium falciparum 3D7 trophozoite stage assessed as growth inhibition at 204 nM after 10 hrs by [3H]-hypoxanthine incorporation assay; format: functional, organism-based; summary of the method: as §2
Mus musculus [10] = experiment: Toxicity in Swiss albino mouse assessed as severe pallor upto 4 mg/kg/day, sc for 4 days; format: organism-based; design: route subcutaneous; conditions: in vivo, 96 h; summary of the method: as §3
[11] = Plasma concentration in Swiss mouse at 8 mg/kg, sc administered as solution measured 1 hr post dose; format: ADME, organism-based; design: dose 8 mg/kg, route subcutaneous
Summary of the method: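 Nonfasted male Swiss outbred mice (26−34 g), nominal 8 mg/kg subcutaneous into the dorsal skinfold in saline vehicle with 5−7% DMSO. Blood is drawn by cardiac puncture under isoflurane at 0.25, 1 or 4 h (n = 2 per time point) into stabilizer. Plasma is precipitated with acetonitrile and quantified by UPLC−MS against standards in blank mouse plasma.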

Mus musculus [12] = experiment: Toxicity in Swiss albino mouse assessed as reduced activity at 8 mg/kg/day, sc for 4 days; format: organism-based; design: route subcutaneous; conditions: in vivo, 96 h; summary of the method: as §3
[13] = Intrinsic clearance in human liver microsomes assessed as per mg of protein at 1 uM after 60 mins; format: ADME, Microsome; conditions: read-out: CLH
Summary of the method: (§4)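 1 μM compound incubated at 37 °C with human or mouse liver microsomes (0.4 mg/mL protein) in 0.1 M phosphate pH 7.4. Reaction started with an NADPH-regenerating system plus MgCl2 and quenched with ice-cold acetonitrile at time points up to 60 min. Parent loss is followed by LC−MS and fitted to exponential decay, giving half-life and in vitro CLint.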

[14] = Intrinsic clearance in mouse liver microsomes assessed as per mg of protein at 1 uM after 60 mins; format: ADME, Microsome; conditions: read-out: CLH; summary of the method: as §4
Mus musculus [15] = experiment: Toxicity in Swiss albino mouse assessed as body weight loss > 10 % upto 4 mg/kg/day, sc for 4 days; format: organism-based; design: route subcutaneous; conditions: in vivo, 96 h; summary of the method: as §3
[16] = Half life in human liver microsomes at 1 uM after 60 mins; format: ADME, Microsome; summary of the method: as §4
Mus musculus [17] = experiment: Toxicity in Swiss albino mouse assessed as shaking upto 4 mg/kg/day, sc for 4 days; format: organism-based; design: route subcutaneous; conditions: in vivo, 96 h; summary of the method: as §3
[18] = Half life in mouse liver microsomes at 1 uM after 60 mins; format: ADME, Microsome; summary of the method: as §4
Mus musculus [19] = experiment: Toxicity in Swiss albino mouse assessed as reduced activity upto 4 mg/kg/day, sc for 4 days; format: organism-based; design: route subcutaneous; conditions: in vivo, 96 h; summary of the method: as §3
Plasmodium falciparum [20] = experiment: Antimalarial activity against chloroquine-sensitive Plasmodium falciparum 3D7 ring stage assessed as growth inhibition at 204 nM after 10 hrs by [3H]-hypoxanthine incorporation assay; format: functional, organism-based; summary of the method: as §2
Mus musculus [21] = experiment: Toxicity in Swiss albino mouse assessed as ruffled coat upto 4 mg/kg/day for 4 days; format: organism-based; conditions: in vivo, 96 h; summary of the method: as §3
Mus musculus [22] = experiment: Toxicity in Swiss albino mouse assessed as body weight loss > 10 % at 8 mg/kg/day, sc for 4 days; format: organism-based; design: route subcutaneous; conditions: in vivo, 96 h; summary of the method: as §3

SMILES: C[N+]1=C2C=C(N/C=C/c3ccc(O)cc3)C(=O)c3[nH]cc(c32)CC1 [MAKALUVAMINE L]
- IC50 (Plasmodium falciparum [1]): 40 nM
- IC50 (Plasmodium falciparum [2]): 21 nM
- selectivity ratio [3]: 66
- IC50 (HEK293): 1400 nM
- selectivity ratio [4]: 35

SMILES: CN1CCc2cn(C)c3c2C1=CC(=O)C3=O [DAMIRONES A]
- IC50 (Plasmodium falciparum [1]): 1880 nM
- IC50 (Plasmodium falciparum [2]): 360 nM
- selectivity ratio [3]: > 333
- IC50 (HEK293): > 120000 nM
- selectivity ratio [4]: > 63

SMILES: C[N+]1=C2C=C(NCCc3ccc(O)cc3)C(=O)c3[nH]cc(c32)CC1.O=C([O-])C(F)(F)F [MAKALUVAMINE J TFA SALT]
- growth inhibition (GI) (Plasmodium falciparum [5]): Active
- IC50 (Plasmodium falciparum [1]): 25 nM
- Activity (Mus musculus [6]): Non-toxic
- Activity (Plasmodium berghei): inactive
- IC50 (Plasmodium falciparum [2]): 22 nM
- Activity (Mus musculus [7]): Toxic
- selectivity ratio [3]: 54
- growth inhibition (GI) (Plasmodium falciparum [8]): Active
- growth inhibition (GI) (Plasmodium falciparum [9]): Active
- IC50 (HEK293): 1200 nM
- Activity (Mus musculus [10]): Non-toxic
- concentration at 1 h [11]: 1700 nM
- Activity (Mus musculus [12]): Toxic
- microsomal CLint at 1 µM [13]: < 5 µL/min/mg
- microsomal CLint at 1 µM [14]: 41 µL/min/mg
- Activity (Mus musculus [15]): Non-toxic
- selectivity ratio [4]: 48
- half-life at 1 µM [16]: > 350 min
- Activity (Mus musculus [17]): Non-toxic
- half-life at 1 µM [18]: 42 min
- Activity (Mus musculus [19]): Non-toxic
- growth inhibition (GI) (Plasmodium falciparum [20]): Active
- Activity (Mus musculus [21]): Non-toxic
- Activity (Mus musculus [22]): Toxic
